# Sampled rows, rich in hits. Any-hit rate of the full collection: about 4%.
# E-selectin induc: E-selectin induction in HUVECs, primary screen, imaging, HUVEC, immunofluorescence imaging, single point; P16581; normalized: neutral wells 0, TNF-alpha wells 100; activation, % at 7.58 µM; 260,000 tested, 0.37% active;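 active = mean E-selectin-positive cell signal at least 10% of the positive control, reached in at least 60% of replicates, without over 20% cell loss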
# Target sequence (P16581 whole entry, looked up): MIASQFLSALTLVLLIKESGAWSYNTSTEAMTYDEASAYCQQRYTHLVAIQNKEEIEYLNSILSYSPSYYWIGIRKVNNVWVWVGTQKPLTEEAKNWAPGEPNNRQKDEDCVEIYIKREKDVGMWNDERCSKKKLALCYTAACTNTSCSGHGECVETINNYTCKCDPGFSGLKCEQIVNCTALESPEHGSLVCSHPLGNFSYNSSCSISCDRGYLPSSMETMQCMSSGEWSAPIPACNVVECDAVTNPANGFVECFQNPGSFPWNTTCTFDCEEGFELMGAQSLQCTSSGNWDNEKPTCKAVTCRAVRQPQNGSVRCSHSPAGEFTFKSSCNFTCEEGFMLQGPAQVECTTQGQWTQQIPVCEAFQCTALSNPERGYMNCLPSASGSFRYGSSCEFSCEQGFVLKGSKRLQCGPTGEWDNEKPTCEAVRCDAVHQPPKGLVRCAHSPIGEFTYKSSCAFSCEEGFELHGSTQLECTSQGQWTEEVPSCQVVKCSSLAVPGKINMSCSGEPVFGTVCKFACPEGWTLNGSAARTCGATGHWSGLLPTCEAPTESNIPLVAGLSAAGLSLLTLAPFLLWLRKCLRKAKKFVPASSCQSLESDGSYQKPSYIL
#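 Test system: HUVEC; input: 3,000 HUVEC/well; measured by: immunofluorescence imaging; read-out: % PE-positive cells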
# SIRT5 block: SIRT5 desuccinylase inhibitors, primary screen, biochemical, fluorescence imaging, single point, set 5. 330,000 tested, 1.1% active. NAD-dependent protein deacylase sirtuin-5, mitochondrial (Homo sapiens), Q9NXA8. Purified SirT5, succinyl-peptide AMC, trypsin-coupled fluorescence. inhibition, % at 15 µM; in the data active = inhibition above about 15%
# rRNA inh HTS: reduced GFP signal of wild-type E. coli, primary screen, bacterial rRNA inhibitor project, GFP/RFP fluorescence, OD600, single point | E. coli WT GFP vs humanized-ribosome RFP mutants, 24 h; active compounds read low; DMSO median 0, no signal -100 | GFP signal change (wild-type ribosome), % (no concentration beside the values) | 350,000 tested, 1.6% active | AID 720706, 2013;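 active = significant combined selectivity score with lowered wild-type GFP, culture density cut under 30%, mutant RFP and density less affected; inactive = any of these conditions unmet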
# FN deposit inh: inhibitors of fibronectin matrix deposition, primary screen, AH1F cells, Alexa488-fibronectin fluorescence, plate reader; AH1F fibroblasts, overnight; inhibition, % at 12.6 µM; 350,000 tested, 0.086% active;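 active = mean inhibition across replicates of 30% or more, regardless of how many single replicates reach that level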;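 also: positive control wells lacked labelled fibronectin entirely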
#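 material = AH1F fibroblast monolayer depositing Alexa488-labelled fibronectin into matrix | amount = 10000 AH1F cells/well | buffer or medium = DMEM plus 2% serum, read in PBS | incubation = 1 h cell adhesion before compound, then overnight fibronectin incubation | detection = fluorescence at 485 nm excitation, 525 nm emission | evaluation = percent inhibition as loss of matrix-bound fibronectin fluorescence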
# FGF22 binding: binders of human FGF22 protein, primary screen, FGF22 synaptogenesis inhibitor project, biophysical, thermal shift, single point; Fibroblast growth factor 22 (Homo sapiens), Q9HCT0; recombinant FGF22 thermal shift, SYPRO orange fluorescence; percent of sucrose octasulfate shift, DMSO zero; activity (Tm shift, normalised), % at 9.99 µM; 340,000 tested, 1.5% active; AID 651658, 2012;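 active = mean Tm shift, scaled 0 neutral to 100 positive control, at about 1.3% or above, every replicate too, limit read from the data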
# Statin myotox sup: suppressors of statin myotoxicity in C2C12 myotubes, primary screen, cell-based, single point, plate reader. C2C12 myotubes + simvastatin, ATP luminescence, 48 h; scaled: DMSO 0, geranylgeraniol control 100. rescue of ATP level, % at 7.49 µM. 330,000 tested, 0.78% active;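 active = mean ATP rescue above about 67%, or every replicate alone reaching that limit, limit read from the data, passing the limit was not always enough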;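 also: myotubes were challenged with 10 µM simvastatin during compound exposure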
# The depositor's hits bear a star; . = no result given.
SMILES,E-selectin induc,SIRT5 block,rRNA inh HTS,FN deposit inh,FGF22 binding,Statin myotox sup
NC(=O)c1cn(C2OC(CO)C(O)C2O)c2ncnc(N)c12 (stereo not drawn),-1.8,-0.9,8.7,52.7*,-0.2,-172.8
O=c1c2ccccc2nc(/C=C/c2ccccc2O)n1-c1ccccc1O,0.2,-1.1,-15.8,-5.4,-0.5,.
CC1=C2C[C@H]3[C@@H](CC=C4C[C@@H](O)CC[C@@]43C)[C@@H]2CC[C@]12O[C@@H]1C[C@H](C)CN[C@@H]1C2C (stereo partly drawn),.,-0.7,.,.,-0.1,.
c1ccc(CNC2CN3CCC2CC3)cc1 (stereo not drawn),-0.1,.,13.8,-1.4,.,0.6
CC(=O)Nc1ccc(OCCF)cc1,6.4,8.3,10.5,5.7,43.4*,.
CN1CCN(c2ncnc(Cl)c2N)CC1,.,1.9,16.5,-10.9,0.0,-10.9
O=c1c2ccccc2nc(/C=C\c2ccccc2[N+](=O)[O-])n1-c1ccccc1O,.,0.6,-28.8*,0.9,0.0,20.7
O=C1NC(=O)C(=Cc2ccco2)C(=O)N1,0.1,.,22.0,2.3,43.7*,0.4
CC(C)NC(=O)N1C[C@@H]2C(c3ccccc3)[C@H](C1)N2CC1CC1 (stereo partly drawn),.,.,0.3,3.9,.,.
COc1ccc2nc3oc(C(=O)N4CCC5(CC4)OCCO5)cc3cc2c1,.,-4.9,-12.7,-6.0,43.6*,.
C/C(=N\N1CCCCCC1)c1c(O)n(-c2ccc(Cl)cc2)c(=O)[nH]c1=O,.,-7.6,7.5,0.2,0.0,4.5
C/C(=N\N1CCCCCC1)c1c(O)n(-c2ccc(C)cc2)c(=O)[nH]c1=O,.,-1.1,7.6,3.7,43.6*,.
COP(=O)(OC)C(Nc1ccccc1)c1ccccc1 (stereo not drawn),0.2,0.4,12.2,10.3,-0.1,10.1
CN(C)Cc1c[nH]c2ccc([N+](=O)[O-])cc12,1.0,.,-4.5,1.2,0.2,-10.4
C/C(=N\NC(=O)c1ccccc1)c1c(O)n(C2CCCCC2)c(=O)[nH]c1=O,0.0,8.6,2.8,-0.4,0.1,95.3*
C/C(=N\NC(=O)c1ccccc1O)c1c(O)n(C2CCCCC2)c(=O)[nH]c1=O,.,2.2,-18.4*,-14.2,0.1,5.6
O=C(O)[C@@H]1[C@@H](CO)[C@@H]2Cn3c(ccc(-c4cncnc4)c3=O)[C@H]1N2C(=O)NC1CCCC1,-1.6,-16.2,3.5,.,-0.1,-4.6
CN1CCN(c2nccc3c2ncn3C)CC1,.,.,.,-4.2,.,101.4*
CC(=NCc1cccnc1)c1c(O)n(C2CCCCC2)c(=O)[nH]c1=O,.,.,.,10.9,.,113.2*
COC(=O)[C@H]1[C@H](CO)[C@H]2Cn3c(ccc(-c4ccncc4)c3=O)[C@@H]1N2CCc1ccccc1,0.0,0.5,-2.6,.,0.0,-72.4
CC(=NCCO)c1c(O)n(C2CCCCC2)c(=O)[nH]c1=O,.,.,.,.,.,3.0
CCCC[N+]12CCC(CC1)C(C(O)(c1ccccc1)c1ccccc1)C2 (stereo not drawn),53.4*,.,1.9,7.5,0.0,1.7
COc1ccccc1N1C(=O)NC(=O)/C(=C/c2ccc3c(c2)Cc2ccccc2-3)C1=O,.,0.4,-1.3,5.8,43.5*,.
CN(C)Cc1c[nH]c2cc([N+](=O)[O-])ccc12,-0.1,16.5*,-2.7,4.2,0.3,1.3
NC(C(=O)O)c1cc(=O)[nH]o1 (stereo not drawn),84.2*,-0.3,11.9,4.9,0.1,16.3
SMILES,E-selectin induc,SIRT5 block,rRNA inh HTS,FN deposit inh,FGF22 binding,Statin myotox sup
CSCCC(c1nnnn1Cc1ccccc1)N1CCC(n2c(=O)[nH]c3ccccc32)CC1 (stereo not drawn),0.0,-1.2,-9.8,2.6,0.6,1.0
CCC(=NCCO)c1c(O)n(-c2ccc(Cl)cc2)c(=O)[nH]c1=O,.,7.0,16.7,.,.,114.3*
C[C@H](CO)N1C[C@H](C)[C@@H](CN(C)C(=O)Oc2ccccc2)OCc2ccccc2-c2c(n(C)c3ccccc23)C1=O,.,.,-4.9,3.6,.,.
O=C1CNC[C@H]2[C@H](c3ccc(Br)cc3)[C@H](CO)N12,0.1,-4.3,3.0,-22.0,0.2,.
C/C(=N\NC(=O)c1ccccc1Cl)c1c(O)n(C2CCCCC2)c(=O)[nH]c1=O,.,3.3,-32.5*,-4.3,0.1,-2.3
COc1ccc(NC(c2ccccc2F)P(=O)(Oc2ccccc2)Oc2ccccc2)cc1 (stereo not drawn),.,3.8,11.4,4.4,44.3*,.
O=c1c2ccccc2nc(/C=C/c2ccccc2F)n1-c1ccccc1O,-0.3,-5.0,-23.9*,-4.7,0.0,17.4
COc1cc(/C=C2\C[C@H]3[C@@H]4CC=C5C[C@@H](N6CCCC6)CC[C@]5(C)[C@H]4CC[C@]3(C)[C@H]2O)cc(OC)c1OC,-0.5,.,-21.4*,.,0.4,.
COc1ccc(C#Cc2ccc([C@@H]3[C@H](CO)N4CCCCN(C(=O)Cc5cccnc5)C[C@@H]34)cc2)cc1,-0.2,-1.3,-59.7,.,-0.1,.
C/C(=N\NC(=O)c1ccccc1O)c1c(O)n(Cc2ccccc2)c(=O)[nH]c1=O,5.7,2.5,-10.8,5.7,0.4,5.7
CC(=NCc1cccnc1)c1c(O)n(-c2ccccc2C)c(=O)[nH]c1=O,.,27.2*,20.7,.,0.2,11.1
CC(C)(C)c1o[nH]c(=O)c1CC(N)C(=O)O (stereo not drawn),0.0,-0.5,0.9,-14.2,0.0,0.1
CCCC(C)C1(CC)C(=O)NC(=O)N=C1N (stereo not drawn),.,1.5,8.1,10.7,44.2*,-4.3
O=c1[nH]c2ccccc2n1C1CCN(C(CCc2ccccc2)c2nnnn2Cc2ccccc2)CC1 (stereo not drawn),0.9,-0.5,7.3,40.7*,0.1,-0.9
CSc1ccc(CNC2CN3CCC2CC3)cc1 (stereo not drawn),.,28.8*,5.3,.,0.3,-2.8
O=C(Cc1ccccn1)N1CCCCN2[C@@H](CO)[C@H](c3ccc(C#Cc4ccccc4)cc3)[C@@H]2C1,-0.5,1.7,-55.2,.,0.0,.
CCCN1[C@@H]2c3ccc(-c4ccc(F)cc4)c(=O)n3C[C@H]1[C@H](CO)[C@H]2C(=O)OC,-0.4,-0.6,-2.2,.,0.1,-3.2
COc1cc2c(cc1OC)CN(c1ccc([N+](=O)[O-])c(C(F)(F)F)c1)CC2,-0.1,-0.8,-18.8*,5.9,0.3,.

# High-throughput results as filed in PubChem BioAssay.
